Results from ChEMBL document CHEMBL4431393, “Polar Recognition Group Study of Keap1-Nrf2 Protein-Protein Interaction Inhibitors” (ACS Med Chem Lett, 2016).
Converted amounts (≈) assume the structure as drawn.

Legend:
[1] = molecular target: Keap1/Nrf2 (Homo sapiens, UniProt Q14145); assay: Inhibition of Keap1 Kelch domain/FITC-9mer Nrf2 (unknown origin) interaction after 30 mins by fluorescence polarization assay; assay type: protein assay
[2] = Intrinsic solubility of the compound at pH 7.4 by potentiometric acid-base titration method; assay type: physicochemical; conditions: buffer, read-out: Intrinsic_solubility
[3] = Dissociation constant, pKa of the compound by Avdeef-Bucher potentiometric titration method; assay type: physicochemical
[4] = Partition coefficient, logD of the compound at pH 7.4 by Avdeef-Bucher potentiometric titration method; assay type: physicochemical; conditions: octanol/water
[5] = Permeability of the compound at pH 7.4 by PAMPA method; assay type: ADME; conditions: read-out: permeability
In short: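 Effective permeability coefficients (Pe) were determined by a standard parallel artificial membrane permeability assay run on an automated PAMPA instrument. This reads out passive transcellular diffusion.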

Sequence of Keap1/Nrf2 (Q16236 whole entry, the tested form may be a part): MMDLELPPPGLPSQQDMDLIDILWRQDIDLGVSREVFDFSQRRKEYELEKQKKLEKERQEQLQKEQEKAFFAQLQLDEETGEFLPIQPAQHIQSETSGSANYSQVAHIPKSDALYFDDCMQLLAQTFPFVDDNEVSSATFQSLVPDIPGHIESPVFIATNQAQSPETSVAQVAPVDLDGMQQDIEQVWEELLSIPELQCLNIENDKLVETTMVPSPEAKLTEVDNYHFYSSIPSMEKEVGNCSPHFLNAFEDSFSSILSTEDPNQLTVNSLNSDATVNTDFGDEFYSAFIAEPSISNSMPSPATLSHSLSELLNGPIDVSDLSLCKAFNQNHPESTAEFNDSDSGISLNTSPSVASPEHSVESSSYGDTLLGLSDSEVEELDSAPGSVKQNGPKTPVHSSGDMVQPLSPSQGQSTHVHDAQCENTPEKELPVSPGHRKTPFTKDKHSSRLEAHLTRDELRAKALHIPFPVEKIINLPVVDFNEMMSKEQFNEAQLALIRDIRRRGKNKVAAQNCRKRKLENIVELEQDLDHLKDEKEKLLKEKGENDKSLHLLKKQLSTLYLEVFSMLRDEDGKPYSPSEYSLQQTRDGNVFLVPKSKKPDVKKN
Sequence of Keap1/Nrf2 (Q14145 whole entry, the tested form may be a part): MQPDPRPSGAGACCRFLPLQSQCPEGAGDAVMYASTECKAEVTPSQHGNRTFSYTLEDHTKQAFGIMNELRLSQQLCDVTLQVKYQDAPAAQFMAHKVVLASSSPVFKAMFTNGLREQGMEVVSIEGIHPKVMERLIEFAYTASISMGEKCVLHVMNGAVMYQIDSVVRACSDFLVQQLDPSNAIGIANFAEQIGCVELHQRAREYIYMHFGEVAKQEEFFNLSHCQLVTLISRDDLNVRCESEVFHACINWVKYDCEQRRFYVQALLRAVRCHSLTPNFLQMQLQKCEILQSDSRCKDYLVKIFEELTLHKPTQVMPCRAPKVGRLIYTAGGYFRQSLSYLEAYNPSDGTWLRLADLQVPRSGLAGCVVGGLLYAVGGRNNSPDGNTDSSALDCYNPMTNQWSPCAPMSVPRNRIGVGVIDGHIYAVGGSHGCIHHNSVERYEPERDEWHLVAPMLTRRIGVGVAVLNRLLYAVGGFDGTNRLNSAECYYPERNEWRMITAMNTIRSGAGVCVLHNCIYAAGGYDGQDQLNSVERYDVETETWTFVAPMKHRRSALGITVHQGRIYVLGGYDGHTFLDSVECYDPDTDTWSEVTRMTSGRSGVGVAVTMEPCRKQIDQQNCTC

Compound CC(=O)Nc1ccc(S(=O)(=O)N(CCO)c2ccc(N(CCO)S(=O)(=O)c3ccc(NC(C)=O)cc3)c3ccccc23)cc1 has an IC50 [1] greater than 50 µM, a solubility [2] of 655 µg/mL (≈ 1020 µM) and a pKa [3] of 10.8. For the same compound, the logD [4] was 2.99.

CC(=O)Nc1ccc(S(=O)(=O)N(CC(=O)NO)c2ccc(N(CC(=O)NO)S(=O)(=O)c3ccc(NC(C)=O)cc3)c3ccccc23)cc1 gave an IC50 [1] of 2.6 µM, a solubility [2] of 942 µg/mL (≈ 1350 µM) and a pKa [3] of 8.12. The logD [4] was 2.87.

CC(=O)Nc1ccc(S(=O)(=O)N(CC(=O)O)c2ccc(N(CC(=O)O)S(=O)(=O)c3ccc(NC(C)=O)cc3)c3ccccc23)cc1 showed a solubility [2] of 5000 µg/mL (≈ 7480 µM), a pKa [3] of 4.79 and a Papp [5] of 0.265 ×10⁻⁶ cm/s.

Work on COC(=O)CN(c1ccc(N(CC(=O)OC)S(=O)(=O)c2ccc(NC(C)=O)cc2)c2ccccc12)S(=O)(=O)c1ccc(NC(C)=O)cc1 yielded an IC50 [1] greater than 50 µM, a solubility [2] of 36.4 µg/mL (≈ 52.2 µM) and a pKa [3] of 10.5. The logD [4] was 3.91.

Compound CC(=O)Nc1ccc(S(=O)(=O)N(CC#N)c2ccc(N(CC#N)S(=O)(=O)c3ccc(NC(C)=O)cc3)c3ccccc23)cc1 has an IC50 [1] greater than 50 µM, a solubility [2] of 14.1 µg/mL (≈ 22.4 µM) and a pKa [3] of 10.5. For the same compound, the logD [4] was 4.65.

CC(=O)Nc1ccc(S(=O)(=O)N(CC(N)=O)c2ccc(N(CC(N)=O)S(=O)(=O)c3ccc(NC(C)=O)cc3)c3ccccc23)cc1 showed an IC50 [1] greater than 50 µM, a solubility [2] of 388 µg/mL (≈ 583 µM) and a pKa [3] of 9.8. The logD [4] was 3.21.

C#CCN(c1ccc(N(CC#C)S(=O)(=O)c2ccc(NC(C)=O)cc2)c2ccccc12)S(=O)(=O)c1ccc(NC(C)=O)cc1 showed an IC50 [1] greater than 50 µM, a solubility [2] of 11.2 µg/mL (≈ 17.8 µM) and a pKa [3] of 10.7. The logD [4] was 4.75.

CC(=O)Nc1ccc(S(=O)(=O)N(Cc2nn[nH]n2)c2ccc(N(Cc3nn[nH]n3)S(=O)(=O)c3ccc(NC(C)=O)cc3)c3ccccc23)cc1 showed a solubility [2] of 3500 µg/mL (≈ 4880 µM), a pKa [3] of 5.12 and a logD [4] of 2.31. The Papp [5] was 42.3 ×10⁻⁶ cm/s.

Compound CC(=O)Nc1ccc(S(=O)(=O)N(Cc2c[nH]nn2)c2ccc(N(Cc3c[nH]nn3)S(=O)(=O)c3ccc(NC(C)=O)cc3)c3ccccc23)cc1 has an IC50 [1] of 0.609 µM, a solubility [2] of 698 µg/mL (≈ 976 µM) and a pKa [3] of 9.67. For the same compound, the logD [4] was 3.01.
